miR122 inh: miR-122 inhibition in Huh7 cells; Huh7 miR-122 Renilla luciferase sensor, 48 h; neutral wells = 0, positive control = 100; activation (reporter increase), % at 12.5 µM; 340,000 compounds, 0.3% hits; AID 602342;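 active means mean replicate activation score at least 90 and every replicate individually at or above 90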;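 further: higher luciferase means less miR-122 activity so hits act as miR-122 inhibitors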
CAL PDZ FP-1: inhibitors of human CAL PDZ peptide binding | Q9HD26 | purified CAL PDZ, TMR-peptide fluorescence polarization, 1 h | inhibition, % at 24.9 µM | 300,000 compounds, 0.92% hits | AID 602252;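 active means mean inhibition of at least 30% with at least half of replicates also reaching 30%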
PvdQ inh: P. aeruginosa PvdQ acylase inhibition; purified PvdQ acylase, fluorescence plate reader; inhibition, % at 10 µM; 340,000 compounds, 0.063% hits; AID 488965; in the data active means inhibition above about 30%, passing the limit was not always enough
CAL PDZ FP-2: inhibitors of human CAL PDZ peptide binding. purified CAL PDZ, TMR-peptide fluorescence polarization, 1 h. Q9HD26. inhibition, % at 20 µM. 330,000 compounds, 0.02% hits. AID 504414;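 active means highest replicate inhibition of at least 40%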
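Test system: tagged CAL PDZ domain / Buffer or medium: sodium phosphate/NaCl buffer pH 7.4 with TCEP, IgG, Thesit / Reagent: TMR-labelled reporter peptide T*-PRC34 bound in PDZ groove / Compound dosing: single point, 20 µM / Schedule: 1 h incubation at room temperature before polarization reading / Technique: fluorescence polarization (mP) / Benchmarks: unlabelled peptide, DMSO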
Hits are given with their value; i = inactive; nt = no result shown; [ ] = another dose, or the depositor's remark. Sampled rows, rich in hits. Any-hit rate of the full collection: about 0.95%.

SMILES | miR122 inh | CAL PDZ FP-1 | PvdQ inh | CAL PDZ FP-2
O=S(=O)(c1ccccc1)N1CC[C@@H]2[C@H]1c1cc(C#Cc3ccccc3F)ccc1N[C@@H]2CO | i | nt | nt | nt
CCN(CC)S(=O)(=O)c1ccc(N2CCOCC2)c(NS(=O)(=O)c2ccc(C)cc2)c1 | nt | i | i | i
O=C1C(Oc2ccccc2)C(c2ccc3c(c2)OCO3)N1CCc1ccc(F)cc1 (stereo not given) | 238 | nt | i | i
COc1cc(CC(=O)NCC(C)(C)N2CCOCC2)cc(OC)c1OC | i | 55 | i | i
CCCC(=O)Nc1ccc(NC(=O)Cc2ccccc2)cn1 | i | i | i | i
Cc1ccc(S(=O)(=O)Nc2cccc3cccnc23)c([N+](=O)[O-])c1 | 99.6 | i | i | i
Cc1ccc(C(=O)NC(=S)NCC(=O)c2ccccc2)cc1 | i | 33 | i | nt
O=C(OCC(=O)N1CCOCC1)c1ccc(O)cc1 | i | 126.5 | i | i
Cc1ccc(OCC(=O)N(Cc2ccccc2)c2ccccn2)cc1 | i | i | i | i
CC1CCCC(C)N1C(=S)NCc1ccco1 (stereo not given) | nt | i | i | i
COc1cc(/C=N/NC(=O)Nc2cccc3nsnc23)cc(OC)c1OC | i | i | i | i
O=C(COC(=O)CCCN1C(=O)c2ccccc2C1=O)Nc1ncc(Cl)cc1Cl | i | 40 | i | i
O=C(Cc1ccc(Cl)cc1)Nc1ncc([N+](=O)[O-])s1 | nt | i | i | i
O=C(O)c1ccc(N/N=C/c2cc(Br)cs2)cc1 | i | 35.7 | i | i
O=C1NC(=O)/C(=C/c2cccc3ccccc23)S1 | i | i | i | i
COc1ccc(C(=O)N2CCNC(=O)C2CC(=O)Nc2ccc(C)cc2)cc1 (stereo not given) | nt | i | i | i
COc1ccccc1CC(=O)NCc1nn(-c2ccccc2)nc1C | nt | 65 | i | i
CC(C)(C)c1ccc(C(=O)NCCC(=O)N2CCN(c3ncccn3)CC2)cc1 | i | i | i | i
COc1cccc(CC(=O)Nc2ccc(N3CCOCC3)c(S(=O)(=O)Nc3ccccc3OC)c2)c1 | 129.1 | i | i | i
COc1ccc(Cl)cc1NC(=O)NCC1CCN(Cc2cc(C)ccc2C)CC1 | i | i | i | i
O=C(NCC(c1cccnc1)N1CCOCC1)c1cccs1 (stereo not given) | i | i | i | i
CCc1cc(=O)oc2c3c(cc(OCC(=O)NCc4ccco4)c12)OC(C)(C)CC3 | i | i | i | i
O=C(N/N=C/C(Br)=C/c1ccccc1)c1cc(-c2ccco2)[nH]n1 | nt | i | i | i
CC(=O)OC1COC(n2c(O)c(N=NC(N)=S)c3ccccc32)C(OC(C)=O)C1OC(C)=O (stereo not given) | i | 37.9 | i | i
O=C(O)c1cccc2c3c([nH]c12)CCCC3 | i | i | i | i
SMILES | miR122 inh | CAL PDZ FP-1 | PvdQ inh | CAL PDZ FP-2
C=CCSc1nnc(NC(=O)CCNC(=O)c2ccccc2Cl)s1 | i | nt | nt | nt
Cc1ccnc(NC(=O)c2ccc(COc3c(F)c(F)cc(F)c3F)o2)c1 | i | nt | i | i
COC(=O)Nc1ccc(S(=O)(=O)N2CCCCC2C(=O)O)cc1 (stereo not given) | nt | 73.1 | i | i
CCN(C(=O)c1ccc2c(SCC(=O)O)c3c(nc2c1)CCC3)c1cc(Cl)ccc1OC | i | 101 | i | i
COc1cc([N+](=O)[O-])cc(/C=N/NC(=O)Cn2cncn2)c1O | i | 48.3 | i | i
COC(=O)/C(C#N)=C/c1ccc(-c2ccc(S(N)(=O)=O)cc2)o1 | i | 36 | i | i
Cc1ccc(NC(=O)c2ccc(C)c(S(=O)(=O)N3CCOCC3)c2)nc1 | i | i | i | i
S=C(NCC1CCCCC1)Nc1ccc(Oc2ccccc2)cc1 | 117.5 | i | i | i
Cc1ccc2cc(-c3noc(C(C)(C)C)n3)c(=O)[nH]c2c1 | 206 | i | i | i
CCN(CC)C(=O)CCn1nc(-c2ccc(C)cc2)c2ccccc2c1=O | i | i | i | nt
O=C(/C=C/c1ccco1)NC(=S)Nc1cc(-c2nc3ccccc3s2)ccc1Cl | nt | i | i | i
C/C=C/c1cnc2c(c1)C(=O)N([C@@H](C)CO)C[C@@H](C)[C@@H](CN(C)C(=O)c1ccc3c(c1)OCO3)O2 | i | nt | nt | nt
COc1ccc(CCNC(=O)C(=O)N/N=C/c2cccs2)cc1OC | i | 78 | i | i
Cc1ccccc1S(=O)(=O)/N=C(/Nc1c(C)n(C)n(-c2ccccc2)c1=O)c1ccccc1 | i | 40.1 | i | i
CN(C)c1cccc(C(=O)NC2CCCc3ccccc32)c1 (stereo not given) | i | 59 | i | i
COc1ccc(-n2nnc3c(SCC(=O)N4CCCc5ccccc54)ncnc32)cc1 | i | 60.1 | i | i
CC(=O)OC1COC(n2ccc3ccccc32)C(OC(C)=O)C1OC(C)=O (stereo not given) | i | i | i | i
O=C(O)CCC(=O)Nc1ccc(N2CCCCCC2)cc1 | i | i | i | i
C[C@H](CO)N1C[C@H](C)[C@H](CN(C)C(=O)Cc2ccccc2)OCCCC[C@H](C)Oc2ccc(NS(C)(=O)=O)cc2C1=O | i | nt | nt | nt
COC(=O)C1=C(C)N(Cc2ccc(OC)cc2)C(=O)C1 | i | nt | i | i
Cc1ccc(NC(=O)c2cc(-c3ccc(F)cc3)on2)cc1C | i | i | i | i
C=CCCC(=O)N1CCC(n2nccc2NC(=O)CCCc2ccccc2)CC1 | i | i | i | i
CC(C)=C1C(=O)NN(c2cccc(Cl)c2)C1=O | i | 74 | i | i
Cc1[nH]c(C)c(S(=O)(=O)N2CCN(c3cccc(Cl)c3)CC2)c1C(=O)N1CCCC1 | i | i | i | i
Cc1nc(/C(N)=N/OC(=O)c2ccccc2Cl)c(C(F)(F)F)o1 | i | 68 | i | i
SMILES | miR122 inh | CAL PDZ FP-1 | PvdQ inh | CAL PDZ FP-2
Cc1cc(C)c(S(=O)(=O)NCc2ccc3c(c2)OCO3)cc1C | i | i | i | i
CCCC#Cc1ccc([C@@H]2[C@H]3CN(S(=O)(=O)Cc4ccccc4)CCCCN3[C@H]2CO)cc1 | i | nt | nt | nt
Cc1ccc(S(=O)(=O)CCc2nnc(NC(=O)CCl)s2)cc1C | nt | 46.0 | i | i
COc1ccc(NC(=O)Nc2ccc3c(c2)CC(=O)N([C@@H](C)CO)C[C@@H](C)[C@H](CN(C)C(=O)NC(C)C)O3)cc1 | 101[16.7 µM] | nt | nt | nt
Cc1ccc(N2C(=O)C(Cl)=C(N3CCN(C)CC3)C2=O)c(C)c1 | nt | i | i | i
CCSc1nnc(NC(=O)CN2C(=O)NC3(CCCC3)C2=O)s1 | nt | 78 | i | i
CC1Cc2ccccc2N1CC(=O)NCc1ccccc1Cl (stereo not given) | i | i | i | i
CC(=O)NC(=S)Nc1ccc(N2CCOCC2)c(S(=O)(=O)Nc2cc(Cl)ccc2Cl)c1 | nt | 64.3 | i | i
Cc1cc(C)c(C#N)c(Nc2cccc(C)c2C)n1 | i | 82.9 | i | i
COc1ccc(C2=C(C=O)Cc3ccccc3O2)cc1 | nt | i | 110 | i
